A selection: hits, their analogues and other compounds. The true share with any hit is near 4.1%.
XBP1 UPR activ = activators of adaptive arm of unfolded protein response (XBP1); hit rate 0.33% among 330,000; activation, % at 20 µM; CHO-XBP1 luciferase reporter, IRE1-XBP1 UPR activation, luminescence; percent of tunicamycin response, DMSO as zero;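 active = versus positive control, 20 µM dose yields 30% or more activation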;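 note: 100% = tunicamycin at 10 µg/mL and 0% = DMSO only wells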
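Material: CHO-XBP1 cells stably carrying IRE1-XBP1-driven luciferase reporter | Medium: F12 with 10% serum | Compound dosing: 20 µM single concentration, DMSO 1% | Incubation: Overnight seeding at 37 °C, 6 h compound treatment at 37 °C | Detection: Steady-Glo luminescence read | Read-out basis: % activation of reporter signal versus tunicamycin and DMSO controls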
Apaf-1 inh = blocks human Apaf-1 apoptosome activity | O14727 | reconstituted apoptosome caspase-3 activity, DEVD-Rh110 fluorescence | inhibition, % at 20 µM | hit rate 0.71% among 330,000; active = inhibition of at least 40% at 20 µM;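 note: plate controls were DMSO wells for no effect and DEVD-CHO caspase inhibitor wells for full effect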
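Medium: Hepes buffer, pH 7.5 / System: biochemical Apaf-1 apoptosome reconstitution / Measured by: Rh110 fluorescence, excitation 480 nm, emission 540 nm / Times: compound with Apaf-1, dATP, procaspase-3 30 min, then 50 min reaction, room temperature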
CHOP UPR activ = activators of apoptotic arm of unfolded protein response (CHOP); CHO-CHOP luciferase reporter, UPR activation, luminescence; percent of tunicamycin response over DMSO baseline; activation, % at 10 µM; hit rate 0.34% among 330,000; AID 449763;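 active = at 10 µM dose, activation of 40% or more, normalized to positive control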;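 note: 100% = tunicamycin at 10 µg/mL and 0% = DMSO alone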
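Assay system: CHO-CHOP cells, stable luciferase reporter of PERK-eIF2a-CHOP signalling / Buffer or medium: F12 plus 10% serum / Compound dosing: one dose, 10 µM in 0.5% DMSO / Times: 6 h compound treatment, 37 °C / Technique: luciferase luminescence / Read-out: % reporter activation, DMSO baseline versus tunicamycin full activation / Benchmarks: tunicamycin and DMSO controls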
UBC13 polyUb = blocks human UBC13 polyubiquitin chain formation; P61088; TR-FRET; inhibition, % at 20 µM; hit rate 0.47% among 330,000; AID 485273; in the data active = inhibition above about 45%, passing the limit was not always enough
Target sequence (P61088 whole entry, looked up): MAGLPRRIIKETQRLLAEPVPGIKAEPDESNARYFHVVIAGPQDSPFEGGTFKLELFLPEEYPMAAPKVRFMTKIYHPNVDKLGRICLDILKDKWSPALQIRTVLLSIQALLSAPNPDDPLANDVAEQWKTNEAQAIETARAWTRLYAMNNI
Mdm2-MdmX inh = inhibitors of human Mdm2/MdmX interaction. inhibition, % at 8 µM. AID 485346. O15151+Q00987. hit rate 3% among 330,000. SaOS-2 split-luciferase Mdm2/MdmX complementation, luminescence;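 active = inhibition of at least 50% at 8 µM in the primary screen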
CHOP UPR conf = confirmation of apoptotic unfolded protein response (CHOP) activators; activation, % at 10 µM; shares compounds with CHOP UPR activ; CHO-CHOP cells, CHOP-luciferase reporter luminescence; percent of tunicamycin response, DMSO as zero; AID 463112; hit rate 64% among 1,000; in the data active = activation above about 33%;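 note: 0% = DMSO wells and 100% = tunicamycin 10 µg/mL wells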
XBP1 UPR conf = confirmation of adaptive unfolded protein response (XBP1) activators. shares compounds with XBP1 UPR activ. activation, % at 20 µM. AID 485299. hit rate 63% among 1,000. CHO-XBP1 IRE1-XBP1 luciferase reporter, luminescence;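 active = reporter signal at least 30% of the positive control's activation in two or more of four replicate wells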;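 note: plate controls were DMSO negative control for no effect and tunicamycin 10 µg/mL positive control for full effect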
Mdm2 MdmX conf = confirmation of human Mdm2/MdmX interaction inhibitors; shares compounds with Mdm2-MdmX inh; Mdm2-MdmX binding, luminescent assay; inhibition, % at 8 µM; hit rate 55% among 10,000; in the data active = inhibition above about 40%
FLuc counter = inhibits full-length luciferase, flagging false Mdm2/MdmX hits | shares compounds with Mdm2-MdmX inh | SaOS-2 full-length luciferase counterscreen, luminescence | inhibition, % at 8 µM | hit rate 77% among 6,200 | AID 504607;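 active = mean inhibition at 8 µM reaching about 37%, which flags the compound as non-specific, limit read from the data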;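 note: p53-null SaOS-2 cells with luciferase driven by a doxycycline-inducible promoter; compound on cells about two nights before reading with doxycycline added after day one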
Active calls of the source: *.

Screening C/C(=C\c1ccc(N(C)C)cc1)[N+](=O)[O-] returned XBP1 UPR activ -1, Apaf-1 inh -10, CHOP UPR activ 224*, UBC13 polyUb -7, Mdm2-MdmX inh 100*, CHOP UPR conf 150* and Mdm2 MdmX conf 31.
CCOC(=O)C1(c2ccccc2)CCN(CCC(=O)Nc2ccc(C(=O)OC)cc2)CC1 was read as XBP1 UPR activ 0, Apaf-1 inh 7, CHOP UPR activ 0, UBC13 polyUb 10 and Mdm2-MdmX inh 17.
O=C(COc1ccc2ccccc2c1)N1CCN(Cc2c[nH]c3ccccc23)CC1 was read as XBP1 UPR activ 20, Apaf-1 inh 15, CHOP UPR activ 76*, UBC13 polyUb 12, Mdm2-MdmX inh 22 and CHOP UPR conf 43*.
Screening O=C(O)c1ccc(-[n+]2c(-c3ccccc3)cc(-c3ccccc3)cc2-c2ccccc2)cc1 returned XBP1 UPR activ -2, Apaf-1 inh -3, CHOP UPR activ -1, UBC13 polyUb -3 and Mdm2-MdmX inh 27.
CCN(CC)c1ccc(C=C2C(=O)NC(=S)NC2=O)cc1 was read as XBP1 UPR activ 0, Apaf-1 inh -1, CHOP UPR activ 222*, UBC13 polyUb -3, Mdm2-MdmX inh 23 and CHOP UPR conf 135*.
Screening COc1c(C)cc(C(=O)C2CCCN(Cc3ccccn3)C2)cc1C (configuration not stated) returned XBP1 UPR activ -3, Apaf-1 inh -4, CHOP UPR activ -2, UBC13 polyUb -2 and Mdm2-MdmX inh 32.
Screening CC(C)c1ccccc1OCC(=O)N1CCCN(C)CC1 returned XBP1 UPR activ -7, Apaf-1 inh 12, CHOP UPR activ -1, UBC13 polyUb 3 and Mdm2-MdmX inh 13.
For COc1cc(CN2CCN(c3cc(C)ccc3C)CC2)ccc1O the results were XBP1 UPR activ 14, Apaf-1 inh -9, CHOP UPR activ 393*, UBC13 polyUb 5, Mdm2-MdmX inh 31 and CHOP UPR conf 152*.
Screening CC1CCC/C=C/C2CC(O)CC2C(O)/C=C/C(=O)O1 (configuration not stated) returned XBP1 UPR activ 18, Apaf-1 inh 9, CHOP UPR activ 123*, UBC13 polyUb -3, Mdm2-MdmX inh 96*, CHOP UPR conf 103*, Mdm2 MdmX conf 100* and FLuc counter 52*.
Screening Clc1ccc(CSC(Cn2ccnc2)c2ccc(Cl)cc2Cl)cc1 (configuration not stated) returned XBP1 UPR activ -4, Apaf-1 inh 39, CHOP UPR activ 1, UBC13 polyUb 44 and Mdm2-MdmX inh 42.
For COC(=O)c1ccccc1-n1c(C)nc2ccccc2c1=O the results were XBP1 UPR activ -5, Apaf-1 inh 3, CHOP UPR activ 0, UBC13 polyUb -3 and Mdm2-MdmX inh 17.
For O=C(C(=O)N1CCOCC1)c1cn(Cc2c(F)cccc2Cl)c2ccccc12 the results were XBP1 UPR activ 1, Apaf-1 inh -18, CHOP UPR activ 0, UBC13 polyUb 34 and Mdm2-MdmX inh 10.
For CN1C(=O)NC(=O)/C(=C\C=C\c2ccccc2[N+](=O)[O-])C1=O the results were XBP1 UPR activ -6, Apaf-1 inh 8, CHOP UPR activ 203*, UBC13 polyUb -6, Mdm2-MdmX inh 32 and CHOP UPR conf 263*.
`O=C1NC(=O)N(Cc2ccccc2Cl)C(=O)/C1=C/c1cccs1` gave XBP1 UPR activ 47*, Apaf-1 inh -11, CHOP UPR activ 52*, UBC13 polyUb 0, Mdm2-MdmX inh 37, CHOP UPR conf 50* and XBP1 UPR conf 74*.
Screening COc1cc(C=C2C(=O)NC(=O)NC2=O)ccc1OS(=O)(=O)c1ccccc1[N+](=O)[O-] returned XBP1 UPR activ 1, Apaf-1 inh 10, CHOP UPR activ 3, UBC13 polyUb 4 and Mdm2-MdmX inh -31.
`COc1ccc(N2C(=O)/C(=C/c3ccc(C)o3)C(=O)NC2=S)cc1` gave XBP1 UPR activ -1, Apaf-1 inh 6, CHOP UPR activ 433*, UBC13 polyUb -22, Mdm2-MdmX inh 6 and CHOP UPR conf -9.
For CC(C)CN(CC(C)C)c1ccc(C=C2C(=O)NC(=S)NC2=O)cc1[N+](=O)[O-] the results were XBP1 UPR activ 2, Apaf-1 inh 16, CHOP UPR activ 0, UBC13 polyUb -26 and Mdm2-MdmX inh 27.
Screening O=[N+]([O-])c1cnc[nH]1 returned XBP1 UPR activ -4, Apaf-1 inh 7, CHOP UPR activ 1, UBC13 polyUb -17 and Mdm2-MdmX inh 2.
`COC(=O)C1=C(c2ccc(F)cc2OCc2ccccc2)C[C@@H]2CC[C@H]1N2C(=O)N1CCCCC1` gave XBP1 UPR activ 0, Apaf-1 inh 28, CHOP UPR activ -1, UBC13 polyUb -5 and Mdm2-MdmX inh 4.
For COc1ccc(C(=O)NC(=S)N2C[C@H]3C[C@H](C2)c2cccc(=O)n2C3)cc1 the results were XBP1 UPR activ -1, Apaf-1 inh 1, CHOP UPR activ 2, UBC13 polyUb -11 and Mdm2-MdmX inh -20.
`C=C(C)C(Cc1c(OC)ccc(C(=O)/C=C/c2ccc(O)cc2)c1O)OO` (configuration not stated) gave XBP1 UPR activ 2, Apaf-1 inh 2, CHOP UPR activ 47*, UBC13 polyUb -14, Mdm2-MdmX inh 34 and CHOP UPR conf 19.
For O=C1NC(=O)N(c2ccccc2)C(=O)/C1=C/C=C/c1ccco1 the results were XBP1 UPR activ -5, Apaf-1 inh -3, CHOP UPR activ 62*, UBC13 polyUb -40, Mdm2-MdmX inh -7 and CHOP UPR conf 256*.
For CN(C)CCSCc1nnc2n1-c1ccc(Cl)cc1C(c1ccccc1Cl)=NC2 the results were XBP1 UPR activ 1, Apaf-1 inh -9, CHOP UPR activ 0, UBC13 polyUb -7 and Mdm2-MdmX inh 4.
`CCCCCCn1c(=O)c(C(=O)Nc2ncccc2C)c(O)c2ccccc21` gave XBP1 UPR activ 36*, Apaf-1 inh -1, CHOP UPR activ 61*, UBC13 polyUb 38, Mdm2-MdmX inh 5 and CHOP UPR conf 27.

Assay outcomes from PubChem BioAssay.
